Reference: ChEMBL document CHEMBL1123363, “(5-Amino-1,3-dimethyl-1H-pyrazol-4-yl)(2-fluorophenyl)methanones . A series of novel potential antipsychotic agents” (J Med Chem, 1986)

Legend:
[1] = biological target: GABA-A receptor; anion channel; test: Displacement of [3H]GABA from rat brain Gamma-aminobutyric acid receptor
How it was run: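 GABA binding in membranes of rat whole brain minus cerebellum and brain stem (male Long-Evans, 150–250 g), using [3H]-GABA at 25 nM final. GABA at 1 mM final was the reference. IC50 from four or five concentrations by nonlinear curve fitting.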

[2] = organism: Rattus norvegicus; test: Compound was tested for adenylate cyclase activity in rat corpus striatum; assay type: functional
How it was run: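 Rat corpus striatum homogenates from male Long–Evans rats (200–300 g) were incubated with dopamine held at 20 μM while test compound concentration was varied. Cyclic AMP formed was measured by radioimmunoassay, with assays run in triplicate.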

[3] = Displacement of [3H]flunitrazepam from rat brain GABA-A benzodiazepine receptor
[4] = test system: Mus musculus; test: Inhibition of apomorphine-induced climbing in mice after intraperitoneal administration; assay type: functional; conditions: ip
How it was run: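 Male Swiss–Webster mice (25–35 g), ten per dose, were acclimated 30 min in cylindrical cages and then dosed ip. One hour later they received apomorphine 3 mg/kg sc. Climbing was scored in 30-s tests every 5 min for 30 min, starting 15 min after apomorphine. ED50 from at least three doses by nonlinear regression.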

[5] = Extrapyramidal side effect test in cebus monkey; assay type: functional; conditions: read-out: MED
How it was run: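 Groups of three to six were then dosed by gavage and observed hourly for 6–8 h for dystonia or dyskinesia. Any unequivocal sign counted as a positive response. Minimal effective dose was determined in at least three animals.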

[6] = test system: Rattus norvegicus; test: Compound was tested for its affect on the accumulation of the dopamine metabolite homovanillic acid (HAV) in the rat striatum at 25 mg/kg dose after peroral administration; assay type: functional; conditions: route oral
How it was run: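 Male Long–Evans rats were dosed orally and decapitated 2 h later. Striatal HVA was isolated on Sephadex G-10 and measured spectrofluorometrically, expressed as % control ± SEM.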

[7] = biological target: Dopamine receptor; test: Binding affinity for dopamine receptor in rat striatal membrane using [3H]haloperidol as radioligand; assay type: cell membranes, Striatum
How it was run: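 Nonspecific binding defined with (+)-butaclamol at 0.1 μM final. IC50 fitted by nonlinear curve fit from four or five concentrations in triplicate.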

[8] = biological target: T1, Adrenergic receptor alpha-2 (Rattus norvegicus, UniProt P22086+P19328+P22909); test: Binding affinity against alpha-2 adrenergic receptor in rat brain using [3H]- clonidine
T1 sequence (P22086 whole entry): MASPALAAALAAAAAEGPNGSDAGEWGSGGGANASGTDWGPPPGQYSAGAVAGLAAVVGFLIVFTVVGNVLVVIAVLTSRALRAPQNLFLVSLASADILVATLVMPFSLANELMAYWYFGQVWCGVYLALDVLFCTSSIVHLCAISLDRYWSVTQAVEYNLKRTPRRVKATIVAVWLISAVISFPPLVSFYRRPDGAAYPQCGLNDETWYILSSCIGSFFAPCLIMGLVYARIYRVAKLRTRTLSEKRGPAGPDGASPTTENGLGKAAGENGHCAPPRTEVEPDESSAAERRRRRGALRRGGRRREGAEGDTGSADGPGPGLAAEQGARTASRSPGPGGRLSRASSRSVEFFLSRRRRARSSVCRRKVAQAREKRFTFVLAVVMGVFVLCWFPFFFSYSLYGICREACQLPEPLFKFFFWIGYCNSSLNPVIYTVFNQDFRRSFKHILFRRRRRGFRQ
T1 sequence (P19328 whole entry): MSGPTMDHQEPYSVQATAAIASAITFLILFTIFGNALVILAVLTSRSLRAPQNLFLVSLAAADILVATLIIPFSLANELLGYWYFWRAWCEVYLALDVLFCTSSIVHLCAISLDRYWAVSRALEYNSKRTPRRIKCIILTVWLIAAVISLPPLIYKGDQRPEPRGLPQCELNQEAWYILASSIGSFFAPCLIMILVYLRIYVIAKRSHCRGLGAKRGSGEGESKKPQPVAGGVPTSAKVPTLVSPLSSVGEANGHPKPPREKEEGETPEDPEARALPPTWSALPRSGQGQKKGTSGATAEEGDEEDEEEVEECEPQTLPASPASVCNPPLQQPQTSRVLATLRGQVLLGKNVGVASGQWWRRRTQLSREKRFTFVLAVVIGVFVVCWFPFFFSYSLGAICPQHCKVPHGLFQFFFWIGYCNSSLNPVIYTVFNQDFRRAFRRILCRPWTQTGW
T1 sequence (P22909 whole entry): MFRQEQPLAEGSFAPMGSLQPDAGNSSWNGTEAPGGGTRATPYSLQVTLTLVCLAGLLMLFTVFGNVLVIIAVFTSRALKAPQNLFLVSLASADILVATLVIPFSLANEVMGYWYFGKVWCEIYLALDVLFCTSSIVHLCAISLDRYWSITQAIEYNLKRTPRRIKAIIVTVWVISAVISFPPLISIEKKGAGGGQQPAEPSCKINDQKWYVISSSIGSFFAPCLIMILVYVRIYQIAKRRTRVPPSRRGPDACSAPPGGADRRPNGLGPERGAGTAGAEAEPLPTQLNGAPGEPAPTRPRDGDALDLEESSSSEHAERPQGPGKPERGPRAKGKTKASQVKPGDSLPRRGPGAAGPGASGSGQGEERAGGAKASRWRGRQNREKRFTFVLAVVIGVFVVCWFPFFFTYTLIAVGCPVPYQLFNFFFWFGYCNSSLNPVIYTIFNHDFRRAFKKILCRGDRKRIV

[9] = organism: Mus musculus; test: Ability to inhibit locomotor activity using ataxia test.; assay type: functional; conditions: read-out: MED
How it was run: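 Male Swiss–Webster mice (20–30 g, unfasted), nine per dose in groups of three, dosed ip in 0.2% methocel (dose as parent compound) 1 h before testing. Ataxia was scored first on an inverted screen over 60 s as % of mice falling. […] ED50 from at least three doses.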

[10] = test system: Rattus norvegicus; test: Compound was tested for serum prolactin assay method in rats at 100 mg/kg dose after peroral administration; assay type: functional; conditions: route oral
How it was run: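 Seven-week-old male Sprague–Dawley rats, five per group, were dosed orally and killed by decapitation 1 h later. Serum prolactin from trunk blood was measured by radioimmunoassay with [125I]-PRL and expressed as % of control (mean ± SEM).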

[11] = biological target: T2, Adenosine receptor A1 (Rattus norvegicus, UniProt P25099); test: Binding affinity towards adenosine A1 receptor using [3H]- CHA
T2 sequence (P25099 whole entry): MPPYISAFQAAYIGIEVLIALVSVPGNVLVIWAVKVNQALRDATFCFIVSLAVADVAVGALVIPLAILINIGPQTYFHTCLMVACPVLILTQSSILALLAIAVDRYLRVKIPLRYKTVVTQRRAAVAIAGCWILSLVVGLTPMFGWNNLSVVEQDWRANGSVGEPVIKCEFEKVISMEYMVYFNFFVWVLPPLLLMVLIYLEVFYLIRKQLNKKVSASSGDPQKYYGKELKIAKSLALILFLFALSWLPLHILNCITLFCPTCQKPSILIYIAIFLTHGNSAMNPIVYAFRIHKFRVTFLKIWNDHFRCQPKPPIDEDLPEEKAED
How it was run: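 Adenosine A1 binding in membranes of rat whole brain minus brain stem and cerebellum (male Long-Evans, 150–250 g), using [3H]-CHA at 1.0 nM final. Theophylline at 1 mM final was the reference. IC50 from four or five concentrations by nonlinear fit.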

`Cc1nn(C)c(NC(=O)CNCCCN2CCCCC2C)c1C(=O)c1ccccc1F` (centres undefined) showed an IC50 [1] of over 10 µM, an IC50 [2] of over 10 µM and an IC50 [3] of over 10 µM. For the same compound, the ED50 [4] was over 100 mg/kg, the minimal effective dose [5] was over 200 mg/kg and the Control [6] was 95.8%. For the same compound, the IC50 [7] was over 10 µM, the IC50 [8] was over 10 µM and the minimal effective dose [9] was 30 mg/kg. The Control [10] was 51%.
In the case of `CCN(CC)CC(=O)Nc1c(C(=O)c2ccccc2F)c(C)nn1C`, the IC50 [2] is reported as over 10 µM, the IC50 [3] is reported as over 10 µM and the ED50 [4] is reported as over 100 mg/kg. For the same compound, the minimal effective dose [5] was over 100 mg/kg, the Control [6] was 114.9% and the IC50 [11] was over 10 µM. The minimal effective dose [9] was 30 mg/kg and the Control [10] was 21.8%.
Compound `Cc1nn(C)c(N)c1C(=O)c1ccccc1F` has an IC50 [1] of over 10 µM, an IC50 [3] of over 10 µM and an IC50 [11] of over 10 µM. For the same compound, the IC50 [7] was over 10 µM, the IC50 [8] was over 10 µM and the minimal effective dose [9] was under 10 mg/kg.
